“Also recorded” adds a separate entry of the source.
What was measured:
[1] = system: Meth A-specific CTL; format: cell-based, mouse; details: E/T ratio 6:1, 4 h ^51Cr-release
How it was run: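 Targets were T2-Kd cells pulsed with peptide, labeled with Na51CrO4, and plated at 1 × 10^3 per well. Meth A-specific CTL (cloned CD3+CD4−CD8+NK-1.1− line from Meth A-immune BALB/c mice) were added at E:T 6:1. Release was measured over 4 h and expressed as % specific lysis.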

[2] = system: human CD8^+ T cells; experiment: in vitro stimulation of human CD8^+ T cells; format: cell-based; details: preliminary findings; listed as Hsd17b12^114T peptide
[3] = target: H2-K^d (Mus musculus, UniProt P01902); experiment: MHC stabilization assay; format: binding; details: T2-K^d cells, 37°C, MFI with anti-H2-K^d mAb and FITC-conjugated anti-mouse IgG
Sequence of H2-K^d (P01902 whole entry, looked up): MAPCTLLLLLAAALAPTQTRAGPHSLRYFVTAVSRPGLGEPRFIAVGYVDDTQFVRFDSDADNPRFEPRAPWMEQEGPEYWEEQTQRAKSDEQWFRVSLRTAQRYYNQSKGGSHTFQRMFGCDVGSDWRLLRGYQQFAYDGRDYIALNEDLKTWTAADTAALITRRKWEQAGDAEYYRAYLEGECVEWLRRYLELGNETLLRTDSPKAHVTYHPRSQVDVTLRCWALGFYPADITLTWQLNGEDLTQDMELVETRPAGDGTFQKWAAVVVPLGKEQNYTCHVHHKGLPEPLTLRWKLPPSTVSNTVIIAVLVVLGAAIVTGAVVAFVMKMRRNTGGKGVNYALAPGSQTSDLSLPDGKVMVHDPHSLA
How it was run: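 Peptide-pulsed T2-Kd cells were kept at 37°C, then stained with anti-H2-Kd mAb (HB159) and FITC-conjugated anti-mouse IgG. Surface Kd was read as mean fluorescence intensity. Reference samples were unpulsed cells and peptide-pulsed cells held at 4°C.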

[4] = T2-K^d cells pulsed with peptide

Sequence | affinity of Meth A CTL for peptide [1, 4] | recognition by Meth A-specific CTL (in words) [1, 4] | fold higher affinity of Meth A CTL (TYDKIKTGL vs IYDKIKTGL) ([1]; TYDKIKTGL over IYDKIKTGL, T2-K^d cells) | immunogenicity, stimulation of human CD8^+ T cells in vitro [2] | affinity for H2-K^d molecules [3]
TYDKIKTGL | ~ 1 × 10^−10 M | recognized by the Meth A-specific CTL | 100 × | immunogenic; also recorded: can induce effectors cross-reactive against the HSD17B12_114–122 peptide, naturally presented by human tumor cell lines | ~ 1 × 10^−8 M
IYDKIKTGL | < 1e-08 M | – | – | – | ~ 1 × 10^−8 M

From PMC2855844 (Cancer immunology, immunotherapy : CII, 2009)
